Measurements as given in ChEMBL document CHEMBL2434954, “Novel 6β-acylaminomorphinans with analgesic activity” (Eur J Med Chem, 2013).
The source made the active and inactive calls.

Tests used:
Mu-type opioid receptor [1] = target: T1, Mu-type opioid receptor (Mus musculus, UniProt P42866); assay: Displacement of [125I]-BNtxA from mouse cloned mu opioid receptor expressed in CHO cells after 90 mins; type: cell-based
Procedure, shortened: (§1)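 CHO membranes stably expressing cloned mouse MOR-1, DOR-1 or KOR-1 (30-40 μg/mL protein), competition against 0.1 nM 125I-BNtxA. Incubation 90 min at 25°C in 50 mM potassium phosphate pH 7.4, with 5 mM MgSO4 for MOR-1 only. Nonspecific binding with 8 μM levallorphan. Ki from IC50. Mean ± SEM, at least three replicates.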

[2] = target: T2, Kappa-type opioid receptor (Mus musculus, UniProt P33534); assay: Displacement of [125I]-BNtxA from mouse cloned kappa opioid receptor expressed in CHO cells after 90 mins; type: cell-based; procedure, shortened: as §1
T2 sequence (P33534 whole entry): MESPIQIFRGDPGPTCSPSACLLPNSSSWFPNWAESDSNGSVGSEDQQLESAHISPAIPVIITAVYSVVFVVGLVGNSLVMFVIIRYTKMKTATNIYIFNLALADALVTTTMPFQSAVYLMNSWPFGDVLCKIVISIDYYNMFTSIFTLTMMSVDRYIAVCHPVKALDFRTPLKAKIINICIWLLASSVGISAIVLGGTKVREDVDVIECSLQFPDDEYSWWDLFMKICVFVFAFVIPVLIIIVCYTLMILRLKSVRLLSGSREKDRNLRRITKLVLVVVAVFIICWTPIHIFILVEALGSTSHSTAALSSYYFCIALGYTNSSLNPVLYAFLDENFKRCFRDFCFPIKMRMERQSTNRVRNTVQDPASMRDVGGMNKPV

Mus musculus [3] = assay: Analgesic activity in sc dosed CD1 mouse assessed as increase in pain threshold by tail flick method; type: functional
Procedure, shortened: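 Male CD-1 mice (25-35 g), radiant heat tail-flick. Baseline 2.0-3.0 s, mean of two trials. Cumulative s.c. dosing, tested 30 min after dose, groups n=10, two independent assays. Analgesia defined quantally as doubling or more of baseline latency.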

[4] = target: T3, Delta-type opioid receptor (Mus musculus, UniProt P32300); assay: Displacement of [125I]-BNtxA from mouse cloned delta opioid receptor expressed in CHO cells after 90 mins; type: cell-based; procedure, shortened: as §1
T3 sequence (P32300 whole entry): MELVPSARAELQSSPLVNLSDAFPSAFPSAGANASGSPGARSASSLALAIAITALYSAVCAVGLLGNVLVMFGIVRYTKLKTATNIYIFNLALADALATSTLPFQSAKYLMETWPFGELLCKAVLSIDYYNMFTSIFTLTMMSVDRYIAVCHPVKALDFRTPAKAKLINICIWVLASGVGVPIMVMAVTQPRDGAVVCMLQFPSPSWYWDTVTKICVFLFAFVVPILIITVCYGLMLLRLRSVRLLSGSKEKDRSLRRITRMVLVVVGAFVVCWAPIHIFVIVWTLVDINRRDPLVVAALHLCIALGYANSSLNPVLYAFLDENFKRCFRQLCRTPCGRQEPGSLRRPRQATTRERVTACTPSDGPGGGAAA

Mus musculus [5] = organism: Mus musculus; assay: Selectivity ratio of Ki for mouse cloned kappa opioid receptor to Ki for mouse cloned mu opioid receptor
Mu-type opioid receptor [6] = target: T1, Mu-type opioid receptor; assay: Agonist activity at mouse cloned mu opioid receptor expressed in CHO cells after 60 mins by [35S]GTPgammaS binding assay; type: functional, cell-based
Procedure, shortened: (§2)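 Membranes from transfected cells incubated with agonist 60 min at 30°C in 50 mM Tris-HCl pH 7.4, 3 mM MgCl2, 0.2 mM EGTA, 10 mM NaCl, with 0.05 nM [35S]GTPγS and GDP. Filtration on glass-fibre filters, scintillation counting. Basal binding with GDP and no drug. Mean ± SEM, three assays in triplicate.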

Mus musculus [7] = organism: Mus musculus; assay: Selectivity ratio of Ki for mouse cloned delta opioid receptor to Ki for mouse cloned mu opioid receptor
[8] = target: Delta-type opioid receptor (Mus musculus) (UniProt P32300); assay: Agonist activity at mouse cloned delta opioid receptor expressed in CHO cells after 60 mins by [35S]GTPgammaS binding assay relative to DPDPE; type: functional, cell-based
Chain of Delta-type opioid receptor (Mus musculus) (P32300 whole entry): as above
Procedure, shortened: as §2, with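 “drug. […]” for “drug.”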

[9] = target: T3, Delta-type opioid receptor; assay: Agonist activity at mouse cloned delta opioid receptor expressed in CHO cells after 60 mins by [35S]GTPgammaS binding assay; type: functional, cell-based; procedure, shortened: as §2
Mus musculus [10] = organism: Mus musculus; assay: Selectivity ratio of EC50 for mouse cloned delta opioid receptor to EC50 for mouse cloned mu opioid receptor by [35S]GTPgammaS binding assay; type: functional
Mus musculus [11] = assay: Analgesic activity in sc dosed CD1 mouse assessed as increase in pain threshold by tail flick method in presence of kappa opioid receptor antagonist norBNI; type: functional, organism-based
Procedure, shortened: (§3)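 Tail-flick test in CD1 mice (n=6 per group) given agonist 5 mg/kg s.c. alone or with antagonist s.c.: norBNI 10 mg/kg or β-FNA 40 mg/kg 24 h before, NTI 20 mg/kg 15 min before. Latency read 30 min after agonist. Two independent replications; ANOVA with Bonferroni test (p < 0.05).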

Mus musculus [12] = assay: Toxicity in CD1 mouse assessed as respiratory depression at 24 mg/kg, sc measured after 15 to 35 mins; type: organism-based; set-up: dose 24 mg/kg, route subcutaneous; details: in vivo
Procedure, shortened: (§4)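 Awake, freely moving adult male CD1 mice, pulse oximeter breath rate after 30 min habituation. 5-s average breath rate every 5 min. Baseline over 25 min before s.c. injection, then recorded from 15 min post-injection for 35 min. Groups n=3, saline control. Values given as percent of baseline.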

[13] = target: Kappa-type opioid receptor (Mus musculus) (UniProt P33534); assay: Agonist activity at mouse cloned kappa opioid receptor expressed in CHO cells at 100 nM after 60 mins by [35S]GTPgammaS binding assay relative to U50488H; type: functional, cell-based
Chain of Kappa-type opioid receptor (Mus musculus) (P33534 whole entry): as the sequence (P33534 whole entry) above
Procedure, shortened: as §2, with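 “drug. […]” for “drug.”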

Mus musculus [14] = assay: Analgesic activity in sc dosed CD1 mouse assessed as increase in pain threshold by tail flick method in presence of delta opioid receptor antagonist […]; type: functional, organism-based; procedure, shortened: as §3
[15] = target: Mu-type opioid receptor (Mus musculus) (UniProt P42866); assay: Agonist activity at mouse cloned mu opioid receptor expressed in CHO cells after 60 mins by [35S]GTPgammaS binding assay relative to DAMGO; type: functional, cell-based
Chain of Mu-type opioid receptor (Mus musculus) (P42866 whole entry): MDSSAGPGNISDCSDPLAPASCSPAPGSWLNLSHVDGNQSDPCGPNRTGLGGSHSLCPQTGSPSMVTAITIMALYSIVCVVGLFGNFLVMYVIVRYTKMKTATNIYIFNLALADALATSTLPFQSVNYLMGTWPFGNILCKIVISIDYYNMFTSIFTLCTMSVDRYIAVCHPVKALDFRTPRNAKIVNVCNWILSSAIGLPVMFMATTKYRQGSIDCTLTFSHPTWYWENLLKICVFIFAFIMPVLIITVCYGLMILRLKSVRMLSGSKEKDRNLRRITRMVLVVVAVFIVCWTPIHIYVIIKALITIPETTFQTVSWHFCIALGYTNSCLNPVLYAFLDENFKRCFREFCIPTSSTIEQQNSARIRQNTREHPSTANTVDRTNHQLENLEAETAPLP
Procedure, shortened: as §2, with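 “drug. […]” for “drug.”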

Mus musculus [16] = assay: Analgesic activity in sc dosed CD1 mouse assessed as increase in pain threshold by tail flick method in presence of mu opioid receptor antagonist beta-FNA; type: functional, organism-based; procedure, shortened: as §3
Mus musculus [17] = organism: Mus musculus; assay: Selectivity ratio of EC50 for mouse cloned kappa opioid receptor to EC50 for mouse cloned mu opioid receptor by [35S]GTPgammaS binding assay; type: functional
[18] = target: T2, Kappa-type opioid receptor; assay: Agonist activity at mouse cloned kappa opioid receptor expressed in CHO cells after 60 mins by [35S]GTPgammaS binding assay; type: functional, cell-based
Procedure, shortened: as §2, with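 “drug. […]” for “drug.”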

Mus musculus [19] = assay: Toxicity in CD1 mouse assessed as respiratory depression at 20 mg/kg, sc measured after 15 to 35 mins; type: organism-based; set-up: dose 20 mg/kg, route subcutaneous; details: in vivo; procedure, shortened: as §4

T1 sequence (P42866 whole entry): as above

Compound | Ki (Mu-type opioid receptor [1]) [nM] | Ki [2] [nM] | ED50 (Mus musculus [3]) [mg/kg] | Ki [4] [nM] | other results
COc1ccc2c3c1O[C@H]1[C@H](NC(=O)/C=C/c4ccc(C(F)(F)F)cc4)C=C[C@H]4[C@@H](C2)N(C)CC[C@@]341 | 5.44 | > 100 | > 10 | > 100 | –
COc1ccc2c3c1O[C@H]1[C@H](NC(=O)/C=C/c4ccc(Cl)cc4)C=C[C@H]4[C@@H](C2)N(C)CC[C@@]341 | 3.81 | > 100 | > 10 | > 100 | –
CN1CC[C@]23c4c5ccc(O)c4O[C@H]2[C@H](NC(=O)/C=C/c2ccc(C(F)(F)F)cc2)C=C[C@H]3[C@H]1C5 | 0.19 | 10.5 | > 10 | 14.5 | Ratio Ki (Mus musculus [5]): 55.4
CN1CC[C@]23c4c5ccc(O)c4O[C@H]2[C@H](NC(=O)/C=C/c2cccc([N+](=O)[O-])c2)C=C[C@H]3[C@H]1C5 | 0.12 | 0.81 | > 10 | 5.15 | –
COc1ccc2c3c1O[C@H]1[C@H](NC(=O)/C=C/c4cccc([N+](=O)[O-])c4)C=C[C@H]4[C@@H](C2)N(C)CC[C@@]341 | 3.74 | > 100 | > 10 | > 100 | –
COc1ccc(/C=C/C(=O)N[C@@H]2C=C[C@H]3[C@H]4Cc5ccc(O)c6c5[C@@]3(CCN4C)[C@H]2O6)cc1 | 0.74 | 5.43 | > 10 | 15.3 | –
CN1CC[C@]23c4c5ccc(O)c4O[C@H]2[C@H](NC(=O)/C=C/c2ccccc2)C=C[C@H]3[C@H]1C5 | 0.1 | 2.9 | 3.13 | 10.3 | EC50 (Mu-type opioid receptor [6]): 1.38 nM; Ratio Ki (Mus musculus [7]): 103; Efficacy [8]: 102%; EC50 [9]: 9.1 nM; Ratio EC50 (Mus musculus [10]): 4; Activity (Mus musculus [11]): Active; Activity (Mus musculus [12]): Non-toxic; Efficacy [13]: 106%; Activity (Mus musculus [14]): inactive; Efficacy [15]: 95.3%; Activity (Mus musculus [16]): inactive; Ratio EC50 (Mus musculus [17]): 25; EC50 [18]: 36.5 nM
COc1ccc(/C=C/C(=O)N[C@@H]2C=C[C@H]3[C@H]4Cc5ccc(OC)c6c5[C@@]3(CCN4C)[C@H]2O6)cc1 | 25.2 | > 100 | > 10 | > 100 | –
CN1CC[C@]23c4c5ccc(O)c4O[C@H]2[C@H](NC(=O)/C=C/c2ccc(Cl)cc2)C=C[C@H]3[C@H]1C5 | 0.15 | 1.97 | > 10 | 9.38 | –
CN1CC[C@]23c4c5ccc(O)c4O[C@H]2[C@@H](O)C=C[C@H]3[C@H]1C5 [MORPHINE] | – | – | 4.96 | – | Activity (Mus musculus [19]): Toxic
COc1ccc2c3c1O[C@H]1[C@H](NC(=O)/C=C/c4ccccc4)C=C[C@H]4[C@@H](C2)N(C)CC[C@@]341 | 4.73 | > 100 | > 10 | > 100 | –
